# Data published in ChEMBL document CHEMBL4834470, “Lathyrane Diterpenoids as Novel hPXR Agonists: Isolation, Structural Modification, and Structure-Activity Relationships” (ACS Med Chem Lett, 2021).
# Target: T1, PXR (NR1I2); CYP3A4 promoter reporter (Homo sapiens, UniProt O75469)
# T1 sequence (O75469 whole entry): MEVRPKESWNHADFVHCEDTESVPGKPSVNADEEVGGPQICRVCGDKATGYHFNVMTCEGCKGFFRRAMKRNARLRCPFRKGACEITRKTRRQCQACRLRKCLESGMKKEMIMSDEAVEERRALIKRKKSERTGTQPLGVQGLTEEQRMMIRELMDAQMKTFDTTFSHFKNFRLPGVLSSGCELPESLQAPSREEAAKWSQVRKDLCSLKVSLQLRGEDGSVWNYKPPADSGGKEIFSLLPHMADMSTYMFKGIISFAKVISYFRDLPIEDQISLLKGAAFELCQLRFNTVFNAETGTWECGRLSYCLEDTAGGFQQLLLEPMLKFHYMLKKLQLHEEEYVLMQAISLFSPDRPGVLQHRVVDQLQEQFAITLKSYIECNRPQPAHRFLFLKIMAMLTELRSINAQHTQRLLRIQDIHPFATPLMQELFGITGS
# Experiment: Agonist activity at human PXR transfected in human HEK293T cells co-transfected with CYP3A4-Luc plasmid at 10 uM incubated for 24 hrs by dual-luciferase reporter gene assay relative to control; call rule not given here
row,"fold induction at 24 h, 10 µM",Structure (SMILES)
1,6.9,C=C1[C@H](OC(=O)c2cccnc2)C[C@H]2[C@@H](/C=C(\C)C(=O)[C@@]3(OC(C)=O)C[C@H](C)[C@H](OC(=O)c4ccccc4)[C@@H]3[C@H]1OC(C)=O)C2(C)C
2,4.9,CC(=O)O[C@@H]1[C@H]2[C@@H](OC(=O)c3ccccc3)[C@@H](C)C[C@]2(OC(C)=O)C(=O)/C(C)=C/[C@@H]2[C@H](CC[C@H]1C)C2(C)C
3,3.4,CC(=O)O[C@H]1[C@@H](C)[C@H](OC(=O)c2ccccc2)C[C@H]2[C@@H](C[C@@H](C)C(=O)[C@@]3(OC(C)=O)C[C@H](C)[C@H](OC(=O)c4ccccc4)[C@H]13)C2(C)C

# Test system: HEK-293T
# Experiment: Cytotoxicity against human HEK293T cells assessed as reduction in cell viability at 10 uM measured after 24 hrs by CCK8 assay
# Format: cell-based
row,Structure (SMILES),Activity
1,C=C1CC[C@H]2[C@@H](/C=C(\C)C(=O)[C@@]3(O)C[C@H](C)[C@H](O)[C@@H]3[C@H]1O)C2(C)C,Non-Toxic
2,C=C1[C@H](O)C[C@H]2[C@@H](/C=C(\C)C(=O)[C@@]3(OC(C)=O)C[C@H](C)[C@H](OC(=O)c4ccccc4)[C@@H]3[C@H]1OC(C)=O)C2(C)C,Non-Toxic
3,C=C1CC[C@H]2[C@@H](/C=C(\C)C(=O)[C@@]3(OC(C)=O)C[C@H](C)[C@H](OC(=O)/C=C/c4ccccc4)[C@@H]3[C@H]1O)C2(C)C,Toxic
4,C=C1C(=O)C[C@H]2[C@@H](/C=C(\C)C(=O)[C@@]3(OC(C)=O)C[C@H](C)[C@H](OC(=O)c4ccccc4)[C@@H]3[C@H]1OC(C)=O)C2(C)C,Toxic
5,C=C1CC[C@H](C(C)(C)O)/C=C/C(C)=C\[C@@]2(O)C[C@H](C)[C@H](OC(=O)c3ccccc3)[C@@H]2[C@H]1OC(C)=O,Non-Toxic
6,C=C1CC[C@H]2[C@@H](/C=C(\C)C(=O)[C@@]3(OC(C)=O)C[C@H](C)[C@H](O)[C@@H]3[C@H]1OC(=O)/C=C/c1ccccc1)C2(C)C,Toxic
7,C=C1[C@H](OC(C)=O)C[C@H]2[C@@H](/C=C(\C)C(=O)[C@@]3(O)C[C@H](C)[C@H](OC(C)=O)[C@@H]3[C@H]1OC(C)=O)C2(C)C,Non-Toxic
8,CC(=O)O[C@]12C[C@H](C)[C@H](OC(=O)c3ccccc3)[C@@H]1/C=C(\CO)C(=O)C[C@H]1[C@@H](/C=C(\C)C2=O)C1(C)C,Non-Toxic
9,C=C1CC[C@H]2[C@@H](C[C@@H](C)C(=O)[C@@]3(OC(C)=O)C[C@H](C)[C@H](OC(=O)c4ccccc4)[C@@H]3[C@H]1OC(C)=O)C2(C)C,Non-Toxic
10,CC(=O)OC/C1=C/C[C@H]2[C@@H](/C=C(\C)C(=O)[C@@]3(OC(C)=O)C[C@H](C)[C@H](OC(=O)c4ccccc4)[C@@H]3[C@H]1OC(C)=O)C2(C)C,Non-Toxic
11,C=C1[C@H](OC(=O)c2cccnc2)C[C@H]2[C@@H](/C=C(\C)C(=O)[C@@]3(OC(C)=O)C[C@H](C)[C@H](OC(=O)c4ccccc4)[C@@H]3[C@H]1OC(C)=O)C2(C)C,Non-Toxic
12,C=C1[C@H](OC(=O)c2ccco2)C[C@H]2[C@@H](/C=C(\C)C(=O)[C@@]3(O)C[C@H](C)[C@H](O)[C@@H]3[C@H]1O)C2(C)C,Non-Toxic
13,C=C1CC[C@H]2[C@@H]([C@@H]3O[C@]4(C=C3C)C[C@H](C)[C@H](OC(=O)c3ccccc3)[C@@H]4[C@H]1OC(C)=O)C2(C)C,Non-Toxic
14,C=C1CC[C@H](C(C)(C)OC)/C=C/C(C)=C\[C@@]2(O)C[C@H](C)[C@H](OC(=O)c3ccccc3)[C@@H]2[C@H]1OC(C)=O,Non-Toxic
15,CC(=O)O[C@@H]1[C@H]2[C@@H](OC(=O)c3ccccc3)[C@@H](C)C[C@]2(OC(C)=O)C(=O)/C(C)=C/[C@@H]2[C@H](CC[C@H]1C)C2(C)C,Non-Toxic
16,C=C1[C@H](OC(C)=O)C[C@H]2[C@@H](/C=C(\C)C(=O)[C@@]3(O)C[C@H](C)[C@H](O)[C@@H]3[C@H]1O)C2(C)C,Non-Toxic
17,CC(=O)O[C@]12C[C@H](C)[C@H](OC(=O)c3cccnc3)[C@@H]1[C@H]1O[C@@]1(C)CC[C@H]1[C@@H](/C=C(\C)C2=O)C1(C)C,Non-Toxic

row,Structure (SMILES),Activity
1,CC(=O)O[C@H]1[C@@H](C)[C@H](OC(=O)c2ccccc2)C[C@H]2[C@@H](C[C@@H](C)C(=O)[C@@]3(OC(C)=O)C[C@H](C)[C@H](OC(=O)c4ccccc4)[C@H]13)C2(C)C,Non-Toxic
2,C=C(C)[C@@H]1/C=C/C(C)=C\[C@@]2(O)C[C@H](C)[C@H](OC(=O)c3ccccc3)[C@@H]2[C@@H](OC(C)=O)C(=C)CC1,Non-Toxic
3,C=C1CC[C@H]2[C@@H](/C=C(\C)C(=O)[C@@]3(OC(C)=O)C[C@H](C)[C@H](OC(=O)/C=C/c4ccccc4)[C@@H]3[C@H]1OC(C)=O)C2(C)C,Non-Toxic
4,C=C1CC[C@H]2[C@@H](/C=C(\C)C(=O)[C@@]3(O)C[C@H](C)[C@H](O)[C@@H]3C1=O)C2(C)C,Toxic
5,C=C1[C@H](OC(=O)c2ccccc2)C[C@H]2[C@@H]([C@H]3O[C@]3(C)C(=O)[C@@]3(OC(C)=O)C[C@H](C)[C@H](OC(=O)c4ccccc4)[C@@H]3[C@H]1OC(C)=O)C2(C)C,Non-Toxic
6,C=C1[C@H](OC(=O)c2ccccc2)C[C@H]2[C@@H](/C=C(\C)C(=O)[C@@]3(OC(C)=O)C[C@H](C)[C@H](OC(=O)c4ccccc4)[C@@H]3[C@H]1OC(C)=O)C2(C)C,Non-Toxic
7,C=C1[C@H](OC(=O)c2ccccc2)C[C@H]2[C@@H](/C=C(\C)C(=O)[C@@]3(O)C[C@H](C)[C@H](O)[C@@H]3[C@H]1OC(=O)c1ccccc1)C2(C)C,Non-Toxic
8,C=C1[C@H](OC(=O)c2ccccc2)C[C@H]2[C@@H](/C=C(\C)[C@H](OC(C)=O)[C@@]3(O)C[C@H](C)[C@H](OC(=O)c4ccccc4)[C@@H]3[C@H]1OC(C)=O)C2(C)C,Non-Toxic
9,C=C1CC[C@H]2[C@@H](/C=C(\C)C(=O)[C@@]3(OC(C)=O)C[C@H](C)[C@H](OC(=O)c4cccnc4)[C@@H]3[C@H]1OC(C)=O)C2(C)C,Non-Toxic
10,CC(=O)OC/C1=C/C[C@H]2[C@@H](/C=C(\C)C(=O)[C@@]3(O)C[C@H](C)[C@H](OC(C)=O)[C@@H]3[C@H]1OC(C)=O)C2(C)C,Non-Toxic
11,CC(=O)O[C@@H]1[C@H]2[C@@H](OC(=O)c3ccccc3)[C@@H](C)C[C@]2(OC(C)=O)C(=O)[C@@]2(C)O[C@@H]2[C@@H]2[C@H](C[C@@H](OC(=O)c3ccccc3)[C@]13CO3)C2(C)C,Non-Toxic
12,C=C1[C@H](OC(=O)c2ccccc2)C[C@H]2[C@@H](/C=C(\C)C(=O)[C@@]3(O)C[C@H](C)[C@H](OC(=O)c4ccccc4)[C@@H]3[C@H]1OC(C)=O)C2(C)C,Non-Toxic
13,C=C1[C@H](OC(=O)c2cccs2)C[C@H]2[C@@H](/C=C(\C)C(=O)[C@@]3(O)C[C@H](C)[C@H](O)[C@@H]3[C@H]1O)C2(C)C,Non-Toxic
14,C/C1=C\[C@@H]2[C@H](CC(=O)/C(COC(=O)c3ccccc3)=C/[C@H]3[C@@H](O)[C@@H](C)C[C@]3(O)C1=O)C2(C)C,Non-Toxic
15,C=C1[C@H](O)C[C@H]2[C@@H](/C=C(\C)C(=O)[C@@]3(O)C[C@H](C)[C@H](O)[C@@H]3[C@H]1O)C2(C)C,Non-Toxic
16,C=C1CC[C@H]2[C@@H](/C=C(\C)C(=O)[C@@]3(OC(C)=O)C[C@H](C)[C@H](OC(=O)c4ccccc4)[C@@H]3[C@H]1OC(C)=O)C2(C)C,Non-Toxic

# Target: T2, Nuclear receptor subfamily 1 group I member 2 (Homo sapiens, UniProt O75469)
# T2 sequence (O75469 whole entry): T1 sequence (O75469 whole entry)
# Experiment: Agonist activity at PXR in human HepaRG cells assessed as upregulation of CYP2B6 mRNA expression at 10 uM by RT-qPCR analysis
# Format: cell-based
# Procedure, shortened: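 HepaRG cells exposed to test agents at 10 μM, with rifampicin (10 μM) as reference agonist. CYP2B6 mRNA quantified by RT-qPCR, normalized to β-ACTIN housekeeping gene. Mean ± SD, n = 3.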
row,Activity,Structure (SMILES)
1,Active,C=C1[C@H](OC(=O)c2cccnc2)C[C@H]2[C@@H](/C=C(\C)C(=O)[C@@]3(OC(C)=O)C[C@H](C)[C@H](OC(=O)c4ccccc4)[C@@H]3[C@H]1OC(C)=O)C2(C)C
